Here are results for two substances from paper PMC8395708 (JACS Au, 2021).

The format of data set [1] is in vivo, C57BL/6JNarl mice. The settings on record: mice, oral gavage 13.25 mg/kg.
Data set [2] in a line: NO release, Nitrate/Nitrite Colorimetric Assay. The note with it: degradation of BSA-bound DNIC, PBS pH 7.4. The data set is classed as physicochemical. In outline:
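25 μM test compound was left to degrade under air for 2 d in 50 mM phosphate pH 7.4, SIF or SGFsp, or with BSA in PBS pH 7.4. For nitrate/nitrite, 10 μL sample was diluted in kit buffer with enzyme cofactor and nitrate reductase for 1 h at room temperature. NO equivalents were calculated from 0–35 μM nitrite/nitrate standard curves.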

The target of data set [3] is bovine serum albumin (BSA) (Bos taurus, UniProt P02769). Description: Reaction of DNIC-1 with bovine serum albumin. The class given is binding. The note with it: PBS pH 7.4, 37 °C, EPR.
Chain of bovine serum albumin (BSA) (P02769 25-607): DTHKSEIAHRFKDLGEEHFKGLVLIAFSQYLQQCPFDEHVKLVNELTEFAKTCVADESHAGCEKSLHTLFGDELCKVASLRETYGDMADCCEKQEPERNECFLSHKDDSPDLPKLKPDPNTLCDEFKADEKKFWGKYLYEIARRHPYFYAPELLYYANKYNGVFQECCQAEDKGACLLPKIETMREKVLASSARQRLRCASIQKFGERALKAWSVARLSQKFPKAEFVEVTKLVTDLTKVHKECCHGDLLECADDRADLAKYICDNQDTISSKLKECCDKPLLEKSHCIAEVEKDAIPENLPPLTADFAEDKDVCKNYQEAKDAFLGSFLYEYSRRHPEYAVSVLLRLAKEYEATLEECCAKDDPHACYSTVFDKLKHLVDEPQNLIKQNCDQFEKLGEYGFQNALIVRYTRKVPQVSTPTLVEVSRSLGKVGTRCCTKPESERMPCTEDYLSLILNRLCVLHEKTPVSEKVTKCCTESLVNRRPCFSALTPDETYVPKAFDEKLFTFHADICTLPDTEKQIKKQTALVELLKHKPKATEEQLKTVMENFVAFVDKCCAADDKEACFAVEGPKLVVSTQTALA
A short description of data set [4]: Effect of BSA or L-cysteine on degradation of DNIC-1 in PBS. The class given is physicochemical. The method, boiled down:
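UV-vis stability: 25 μM test compound with 10 mg/mL BSA in PBS pH 7.4 at 37 °C under air. […] The same design was used with 150 μM L-cysteine instead of BSA, and with BSA under anaerobic conditions. Three independent experiments.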

For the substance “[(NO)2Fe(SR)(mucin)] (R = CH2CH2OH) [mucin-bound DNIC]”, the “half-life in the small intestine” value in data set [1] is on record as 3.0 ± 0.6 h.

For the substance “[(NO)2Fe(SR)(BSA)] (R = CH2CH2OH) [BSA-bound DNIC]”, the released nitric oxide in data set [2] is given as approximately 1.4 equiv. Moreover, in data set [3], the “reaction time to plateau of BSA-bound DNIC formation” value is given as 15 min. Moreover, the “half-life of BSA-bound DNIC (UV-vis decay at 384 and 565 nm)” value in data set [4] (25 μM DNIC-1 + 10 mg/mL BSA, PBS pH 7.4, aerobic, 37 °C) is 3.5 ± 0.3 h. In addition, the “half-life of BSA-bound DNIC (decay of EPR signal)” value in data set [4] (25 μM DNIC-1 + 50 mg/mL BSA, PBS pH 7.4, aerobic, 37 °C, EPR) is recorded as 3.5 ± 0.2 h. Moreover, the “stability under anaerobic condition” value in data set [4] (10 mg/mL BSA, PBS pH 7.4, 37 °C, 24 h, anaerobic) is “No change of the UV–vis spectra”.
